Source: PubChem (Sanford-Burnham Center for Chemical Genomics)
SENP6 block = SENP6 protease inhibition; inhibition, % at 10 µM; Q9GZR1; 1.8% of 330,000 active; AID 2599; Recombinant SENP6 catalytic domain, aminoluciferin luminescence;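 active means inhibition above about 50% at the single tested dose, limit read from the data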
SENP8 block-1 = SENP8 (human) protease inhibition | Q96LD8 | recombinant SENP8, Nedd8 substrate fluorescence | inhibition, % at 20 µM | 0.64% of 360,000 active | AID 602440; in the data active means inhibition mostly above about 40%, no sharp cut-off; inactive means mostly below about 27%
SENP8 block-2 = SENP8 protease inhibition; 1.2% of 330,000 active; purified SENP8, Z-RLRGG-aminoluciferin cleavage, luminescence; Q96LD8; inhibition, % at 10 µM; in the data active means inhibition above about 50%
SENP7 inh = inhibitors of human SENP7 protease | 1.5% of 330,000 active | Q9BQF6 | AID 434973 | recombinant SENP7, Z-RLRGG-aminoluciferin luminescence, 40 min | inhibition, % at 5 µM;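 active means inhibition above about 50% at the single test dose, limit read from the data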
Target sequence (Q9BQF6 706-1050 limits assumed): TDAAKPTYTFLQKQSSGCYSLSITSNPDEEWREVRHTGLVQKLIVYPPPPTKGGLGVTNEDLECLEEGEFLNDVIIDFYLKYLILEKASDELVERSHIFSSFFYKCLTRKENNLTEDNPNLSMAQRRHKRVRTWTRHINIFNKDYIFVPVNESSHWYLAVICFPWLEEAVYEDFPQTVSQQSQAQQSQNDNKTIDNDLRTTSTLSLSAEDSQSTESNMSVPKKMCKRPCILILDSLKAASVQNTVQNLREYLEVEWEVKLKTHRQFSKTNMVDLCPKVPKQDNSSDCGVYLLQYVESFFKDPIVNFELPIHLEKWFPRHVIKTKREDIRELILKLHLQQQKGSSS
SENP1 inh = blocks the human SENP1 SUMO protease catalytic domain; recombinant SENP1 catalytic domain, CyPet-SUMO1-YPet FRET cleavage; Q9P0U3; AID 624204; 0.21% of 360,000 active; inhibition, % at 10 µM;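 active means inhibition at least 30% at 10 µM, raw YFP signal under a set limit, fluorescence ratio 0.5 to 1.5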
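Test system: hSENP1 catalytic domain, recombinant; Amount: 20 pM final SENP1 enzyme; Medium: Tris pH 8 buffer plus EDTA, NaCl, BME, BSA, NP40, catalase; Schedule: 50 min enzyme reaction, room temperature, light-protected; Technique: FRET fluorescence in CFP and YFP emission channels; Controls: no-enzyme wells low, DMSO-plus-enzyme wells high control.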
SENP8 confirm = confirmation of human SENP8 protease inhibitors | shares compounds with SENP7 inh | Recombinant SENP8, Z-RLRGG-aminoluciferin luminescence, 60 min | inhibition, % at 12.5 µM | 40% of 6,200 active | AID 488912;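 active means mean inhibition across replicates above about 50%, limit read from the data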
SENP6 confirm = confirmation of human SENP6 protease inhibitors | 58% of 6,200 active | recombinant SENP6, Z-RLRGG-aminoluciferin luminescence | shares compounds with SENP7 inh | inhibition, % at 12.5 µM
SENP7 confirm = confirmation of human SENP7 protease inhibitors; recombinant SENP7, Z-RLRGG-aminoluciferin luminescence, 40 min; inhibition, % at 12.5 µM; 69% of 6,200 active; AID 488917; shares compounds with SENP7 inh
Casp3 SENP sel = caspase-3 inhibition (SENP selectivity assay). 60% of 6,200 active. shares compounds with SENP7 inh. AID 488918. inhibition, % at 12.5 µM. purified caspase-3, Z-DEVD-aminoluciferin luminescence, 60 min;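 active means mean inhibition above about 50%, limit read from the data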
SENP luc ctr = interferes with luciferase luminescence in SENP counter-screen; shares compounds with SENP7 inh; Pre-incubated SENP8/Z-RLRGG-aminoluciferin, luciferase luminescence interference; AID 488919; 39% of 6,200 active; inhibition, % at 12.5 µM;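 active means mean inhibition above about 50% when retested at one dose, limit read from the data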
Large screens that a line does not name were inactive (follow-up assays come after a bar, where shown). The list is not random: actives were taken first. Their share in the collection is about 2.5%.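 How the source made its calls, unless noted: active means mean inhibition above about 50% in the one-dose retest (limit read from the data); inactive means the rest.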

CC(C)c1ccc(NC(=O)c2ccccc2NC(=O)C2CCCCC2C(=O)O)cc1 (centres undefined)	none
N#Cc1c(NC(=O)c2ccc([N+](=O)[O-])o2)sc2c1CCC2	SENP6 block 80 | SENP8 confirm 58 | SENP6 confirm 79 | SENP7 confirm 79 | Casp3 SENP sel 76 | SENP luc ctr inactive
Cc1cc(NC(=O)c2ccccc2)ncc1NC(=O)c1ccco1	SENP6 block 91.2, SENP8 block-2 79.8, SENP7 inh 91.1 | SENP8 confirm 88.7 | SENP6 confirm 87.9 | SENP7 confirm 98.9 | Casp3 SENP sel 96.5 | SENP luc ctr 86.7
COc1ccc2[nH]c3c(NCCCOC(C)C)ncnc3c2c1	SENP6 block 93.1, SENP8 block-2 90.1, SENP7 inh 95.8 | SENP8 confirm 90.1 | SENP6 confirm 93.1 | SENP7 confirm 101.2 | Casp3 SENP sel 96.3 | SENP luc ctr 93.2
O=Nc1c2nc3ccccc3n(O)c-2c2ccccc12	SENP6 block 50.2 | SENP8 confirm inactive | SENP6 confirm inactive | SENP7 confirm inactive | Casp3 SENP sel 52.9 | SENP luc ctr inactive
Cc1noc(C)c1C(=O)Nc1nc2ccc(S(C)(=O)=O)cc2s1	SENP6 block 66.0, SENP7 inh 62.2 | SENP8 confirm 59.9 | SENP6 confirm 55.5 | SENP7 confirm 84.6 | Casp3 SENP sel 84.8 | SENP luc ctr 61.5
COc1ccc(N=Nc2ccc(CO)cc2)cc1	SENP6 block 50.6, SENP7 inh 65.8 | SENP8 confirm 61.1 | SENP6 confirm 58.4 | SENP7 confirm 83.4 | Casp3 SENP sel 59.6 | SENP luc ctr inactive
Cc1csc(NC(=O)c2ccc(C(=O)Nc3nc(C)cs3)cc2)n1	none (no result: SENP8 block-1, SENP1 inh)
COC(=O)c1ccc(-c2nc3ccccc3[nH]2)cc1	SENP6 block 88.0, SENP8 block-2 85.4, SENP7 inh 94.8 | SENP8 confirm 93.2 | SENP6 confirm 92.6 | SENP7 confirm 100.5 | Casp3 SENP sel 95.6 | SENP luc ctr 91.2
Cc1ccc(-c2cn3cccc(C)c3n2)cc1	none (no result: SENP6 block, SENP8 block-2, SENP7 inh)
CCOc1ccc(-c2noc(-c3cccnc3)n2)cc1OC	none
CC(C)(C)C(=O)CSc1nc(N)cc(=O)[nH]1	none
C(=N\Nc1nc2ccccc2s1)/c1ccccn1	SENP6 block 97, SENP8 block-2 97, SENP7 inh 100 (no result: SENP8 block-1, SENP1 inh) | SENP8 confirm 100 | SENP6 confirm 101 | SENP7 confirm 104 | Casp3 SENP sel 99 | SENP luc ctr inactive
COc1ccc(S(=O)(=O)N2CCCOC2CNC(=O)C(=O)NC2CCCC2)cc1 (centres undefined)	none
Cc1ccc(/C=C2/CCc3c([nH]c4ccccc34)C2=O)cc1	SENP7 inh 68.0 | SENP8 confirm inactive | SENP6 confirm inactive | SENP7 confirm inactive | Casp3 SENP sel inactive | SENP luc ctr inactive
Cc1ccc(OC/C(O)=C(\C#N)c2nc3ccccc3s2)cc1	SENP6 block 69.7, SENP8 block-2 75.9 | SENP8 confirm 77.6 | SENP6 confirm 80.1 | SENP7 confirm 75.9 | Casp3 SENP sel 75.3 | SENP luc ctr inactive
CCOC(=O)c1sc(NC(=O)/C=C/c2c(F)cccc2Cl)nc1C	none
COc1ccccc1/C=N/Nc1nncc2ccccc12	none
O=C(O)CCc1ccc(S(=O)(=O)Nc2cc(C(F)(F)F)ccc2N2CCCC2)cc1	none
COc1cc2ccccc2cc1C(=O)Nc1ccccc1Cl	SENP6 block 58 | SENP8 confirm 72 | SENP6 confirm 72 | SENP7 confirm 91 | SENP luc ctr inactive
Cc1[nH][nH]c(=O)c1N=Nc1ccccc1Cl	none
O=c1nc(N/N=C/C=C/c2ccccc2)cn[nH]1	SENP7 inh 53 | SENP8 confirm inactive | SENP6 confirm inactive | SENP7 confirm inactive | Casp3 SENP sel inactive | SENP luc ctr inactive
